Consider two compounds from ChEMBL document CHEMBL5649170, “Sustained microglial depletion with CSF1R inhibitor impairs parenchymal plaque development in an Alzheimer's disease model” (Nat Commun, 2019).

The source made the active and inactive calls. No cut-off for these calls is given here.

Data set [1] can be described thus: Drug concentration in wildtype mouse plasma at 600 ppm administered as rodent chow starting from 1.5 months and measured after 5 months. The format is ADME, cell-free. The settings on record: route po, time 3.5 months. In outline: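 WT or 5xFAD mice were fed PLX3397 in AIN-76A chow at 600 ppm or 75 ppm from 1.5 to 5 months of age. Terminal brain and plasma drug concentrations were determined at study end.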

Data set [2] deals with Megakaryocyte-associated tyrosine-protein kinase (Homo sapiens, UniProt P42679). Briefly: Inhibition of MATK (unknown origin).
Chain of Megakaryocyte-associated tyrosine-protein kinase (P42679 whole entry): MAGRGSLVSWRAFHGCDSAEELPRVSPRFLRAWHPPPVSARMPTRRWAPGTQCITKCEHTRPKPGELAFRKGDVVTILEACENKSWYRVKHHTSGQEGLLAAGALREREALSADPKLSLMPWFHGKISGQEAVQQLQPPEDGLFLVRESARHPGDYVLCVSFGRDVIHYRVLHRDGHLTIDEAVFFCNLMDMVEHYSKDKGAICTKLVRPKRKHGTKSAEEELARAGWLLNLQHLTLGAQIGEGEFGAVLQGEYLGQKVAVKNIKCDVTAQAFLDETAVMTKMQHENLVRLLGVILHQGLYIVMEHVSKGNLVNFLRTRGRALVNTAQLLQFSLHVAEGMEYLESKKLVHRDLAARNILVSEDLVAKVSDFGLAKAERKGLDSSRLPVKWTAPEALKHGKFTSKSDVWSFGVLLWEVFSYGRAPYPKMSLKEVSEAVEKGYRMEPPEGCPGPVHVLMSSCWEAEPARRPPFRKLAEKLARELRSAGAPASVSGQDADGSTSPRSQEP
Data set [3] concerns the target Serine/threonine-protein kinase 4 (Homo sapiens, UniProt Q13043). Briefly: Inhibition of STK4 (unknown origin).
In data set [4] the target is Platelet-derived growth factor receptor alpha (Homo sapiens, UniProt P16234). Briefly: Inhibition of PDGFRA (unknown origin).
Data set [5] concerns the target Ribosomal protein S6 kinase alpha-3 (Homo sapiens, UniProt P51812). Briefly: Inhibition of RPS6KA3 (unknown origin).
Data set [6] deals with Mus musculus. Briefly: Antialzheimer activity in 5XFAD mouse assessed as number of GFAP positive cells per FOV at 1200 ppm administered as rodent chow starting from 1.5 months to 4 months followed by compound removal and measured after 1 month by immunolabeling based confocal microscopic analysis (reference value: 20 to 71). The format is functional. The following applies: route po, time 2.5 months, 1825 h.

Data set [7] deals with Calcium/calmodulin-dependent protein kinase type 1D (Homo sapiens, UniProt Q8IU85). Put plainly: Inhibition of CAMK1D (unknown origin).
Chain of Calcium/calmodulin-dependent protein kinase type 1D (Q8IU85 whole entry): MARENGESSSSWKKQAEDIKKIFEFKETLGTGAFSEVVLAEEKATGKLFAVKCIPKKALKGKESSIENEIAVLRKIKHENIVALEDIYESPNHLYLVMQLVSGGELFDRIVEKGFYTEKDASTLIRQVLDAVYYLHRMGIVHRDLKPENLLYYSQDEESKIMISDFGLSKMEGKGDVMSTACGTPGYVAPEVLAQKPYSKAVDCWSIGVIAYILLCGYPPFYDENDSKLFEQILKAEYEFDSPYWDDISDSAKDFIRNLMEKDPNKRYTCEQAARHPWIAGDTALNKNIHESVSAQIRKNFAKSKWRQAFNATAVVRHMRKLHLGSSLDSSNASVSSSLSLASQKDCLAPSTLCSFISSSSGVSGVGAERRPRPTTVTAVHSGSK
In data set [8] the test system is Mus musculus. Briefly: Prevention of Hgf gene downregulation in 5XFAD mouse hippocampus at 1200 ppm administered as rodent chow starting from 1.5 months and measured after 7 months by Nanostring analysis. The format is functional, tissue-based. The following applies: route po, time 5.5 months.
Data set [9] addresses T1, Macrophage colony-stimulating factor 1 receptor (Mus musculus) (UniProt P09581).
T1 sequence (whole entry): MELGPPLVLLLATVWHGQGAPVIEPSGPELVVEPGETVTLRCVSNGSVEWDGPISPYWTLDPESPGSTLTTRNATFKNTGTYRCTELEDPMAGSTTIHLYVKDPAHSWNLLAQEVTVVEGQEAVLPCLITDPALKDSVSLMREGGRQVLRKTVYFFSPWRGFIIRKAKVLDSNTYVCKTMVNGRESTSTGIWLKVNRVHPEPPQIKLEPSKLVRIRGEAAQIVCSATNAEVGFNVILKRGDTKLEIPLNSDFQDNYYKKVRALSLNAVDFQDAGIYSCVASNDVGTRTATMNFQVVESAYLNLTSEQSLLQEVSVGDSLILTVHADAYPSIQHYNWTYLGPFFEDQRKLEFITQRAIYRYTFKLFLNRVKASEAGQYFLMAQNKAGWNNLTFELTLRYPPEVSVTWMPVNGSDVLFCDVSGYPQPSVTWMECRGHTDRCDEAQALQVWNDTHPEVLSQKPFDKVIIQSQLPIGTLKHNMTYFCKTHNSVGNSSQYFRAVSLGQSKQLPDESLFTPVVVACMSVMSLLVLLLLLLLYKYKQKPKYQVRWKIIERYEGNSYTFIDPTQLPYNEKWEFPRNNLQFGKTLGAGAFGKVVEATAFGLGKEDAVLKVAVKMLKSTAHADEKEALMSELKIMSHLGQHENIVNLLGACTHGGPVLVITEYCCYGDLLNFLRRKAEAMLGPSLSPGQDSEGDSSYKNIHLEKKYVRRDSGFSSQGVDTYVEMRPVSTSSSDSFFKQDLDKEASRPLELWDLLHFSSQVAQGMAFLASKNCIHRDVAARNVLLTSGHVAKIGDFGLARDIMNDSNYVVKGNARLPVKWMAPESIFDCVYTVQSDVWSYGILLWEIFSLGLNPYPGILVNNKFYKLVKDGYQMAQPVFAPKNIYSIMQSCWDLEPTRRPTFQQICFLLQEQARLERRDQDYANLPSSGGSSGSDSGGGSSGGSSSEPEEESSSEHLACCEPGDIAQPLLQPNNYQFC
Put plainly: In vivo inhibition of CSF1R in wildtype mouse assessed as number of Iba1 positive cells per FOV in somatosensory cortex at 1200 ppm administered as rodent chow starting from 1.5 months to 4 months followed by compound removal and measured after 1 months by immunolabelling based confocal microscopic analysis (reference value: 304 to 351). The format is functional. The settings on record: route po, time 2.5 months.

Data set [10] addresses T1, Macrophage colony-stimulating factor 1 receptor (Mus musculus). Briefly: In vivo inhibition of CSF1R in wildtype mouse assessed as number of Iba1 positive cells per FOV in subiculum at 1200 ppm administered as rodent chow starting from 1.5 months and measured after 7 months by immunolabeling based confocal microscopic analysis (reference value: 482 to 1085). The class given is functional. The settings on record: route po, time 5.5 months.

Data set [11] deals with Receptor tyrosine-protein kinase erbB-2 (Homo sapiens, UniProt P04626). Briefly: Inhibition of ERBB2 (unknown origin).
The target of data set [12] is Tyrosine-protein kinase JAK2 (Homo sapiens, UniProt O60674). Put plainly: Inhibition of JAK2 (unknown origin).
Chain of Tyrosine-protein kinase JAK2 (O60674 whole entry): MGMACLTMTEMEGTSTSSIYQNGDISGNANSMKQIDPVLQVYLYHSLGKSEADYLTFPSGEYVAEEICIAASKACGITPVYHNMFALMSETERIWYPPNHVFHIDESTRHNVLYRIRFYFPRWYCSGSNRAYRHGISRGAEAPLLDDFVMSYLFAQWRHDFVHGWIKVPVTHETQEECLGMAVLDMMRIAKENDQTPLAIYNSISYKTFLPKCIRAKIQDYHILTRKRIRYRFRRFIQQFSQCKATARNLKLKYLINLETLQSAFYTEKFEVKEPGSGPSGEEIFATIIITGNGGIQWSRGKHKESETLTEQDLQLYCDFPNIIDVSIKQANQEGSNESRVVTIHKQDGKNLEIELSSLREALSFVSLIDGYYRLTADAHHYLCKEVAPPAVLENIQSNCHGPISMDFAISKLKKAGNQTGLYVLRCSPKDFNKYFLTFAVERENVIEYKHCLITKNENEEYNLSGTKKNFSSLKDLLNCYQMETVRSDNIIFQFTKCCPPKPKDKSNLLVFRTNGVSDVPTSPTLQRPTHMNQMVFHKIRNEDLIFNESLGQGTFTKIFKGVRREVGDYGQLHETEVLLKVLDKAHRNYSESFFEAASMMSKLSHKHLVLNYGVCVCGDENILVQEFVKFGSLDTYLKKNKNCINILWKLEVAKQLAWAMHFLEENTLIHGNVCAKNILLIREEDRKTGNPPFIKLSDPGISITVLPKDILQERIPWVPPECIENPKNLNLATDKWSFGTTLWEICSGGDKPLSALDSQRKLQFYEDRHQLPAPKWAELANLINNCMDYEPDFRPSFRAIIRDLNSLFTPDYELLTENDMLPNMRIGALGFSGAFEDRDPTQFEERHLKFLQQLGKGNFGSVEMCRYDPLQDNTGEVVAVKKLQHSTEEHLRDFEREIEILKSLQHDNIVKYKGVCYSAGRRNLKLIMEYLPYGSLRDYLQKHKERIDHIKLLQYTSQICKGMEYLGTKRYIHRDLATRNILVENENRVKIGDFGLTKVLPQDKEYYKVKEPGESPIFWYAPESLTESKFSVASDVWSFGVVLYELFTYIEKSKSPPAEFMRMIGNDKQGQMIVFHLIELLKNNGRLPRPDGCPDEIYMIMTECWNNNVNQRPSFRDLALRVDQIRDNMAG
The nature of data set [13]: Effect on ccl6 gene expression in wild type mouse hippocampus at 1200 ppm administered as rodent chow starting from 1.5 months and measured after 7 months by RNA-Seq analysis (reference value: 0.451 to 0.597 RPKM). The settings on record: route po, time 5.5 months, 4015 h. The format is functional.
Data set [14] concerns Mus musculus. Put plainly: Antialzheimer activity in 5XFAD mouse assessed as amyloidbeta42 level in detergent insoluble cortex fraction measured per microgram protein at 1200 ppm administered as rodent chow starting from 1.5 months and measured after 4 months by ELISA (reference value: 184693 to 3485624 pg). The following applies: route po, time 2.5 months, 1825 h. The format is functional. In outline: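 PLX5622 at 1200 ppm in chow given to 5xFAD mice from 1.5 months to 4 or 7 months of age; cortex and thalamus homogenized in TPER (detergent-soluble), pellets re-homogenized in 70% formic acid and spun 100,000 g, 1 h, 4 °C (insoluble); protein by Bradford/Lowry; Aβ species measured by Meso Scale electrochemiluminescence immunoassay, normalized to protein; n = 7–8 per group at 7 months.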
On the technique in general: ELISA stands for enzyme-linked immunosorbent assay.

The nature of data set [15]: Cmax in male rat at 45 mg/kg, po administered as single dose via gavage. The settings on record: in vivo. The class given is ADME, organism-based.
The target of data set [16] is G protein-coupled receptor kinase 5 (Homo sapiens, UniProt P34947). Put plainly: Inhibition of GRK5 (unknown origin).
Chain of G protein-coupled receptor kinase 5 (P34947 whole entry): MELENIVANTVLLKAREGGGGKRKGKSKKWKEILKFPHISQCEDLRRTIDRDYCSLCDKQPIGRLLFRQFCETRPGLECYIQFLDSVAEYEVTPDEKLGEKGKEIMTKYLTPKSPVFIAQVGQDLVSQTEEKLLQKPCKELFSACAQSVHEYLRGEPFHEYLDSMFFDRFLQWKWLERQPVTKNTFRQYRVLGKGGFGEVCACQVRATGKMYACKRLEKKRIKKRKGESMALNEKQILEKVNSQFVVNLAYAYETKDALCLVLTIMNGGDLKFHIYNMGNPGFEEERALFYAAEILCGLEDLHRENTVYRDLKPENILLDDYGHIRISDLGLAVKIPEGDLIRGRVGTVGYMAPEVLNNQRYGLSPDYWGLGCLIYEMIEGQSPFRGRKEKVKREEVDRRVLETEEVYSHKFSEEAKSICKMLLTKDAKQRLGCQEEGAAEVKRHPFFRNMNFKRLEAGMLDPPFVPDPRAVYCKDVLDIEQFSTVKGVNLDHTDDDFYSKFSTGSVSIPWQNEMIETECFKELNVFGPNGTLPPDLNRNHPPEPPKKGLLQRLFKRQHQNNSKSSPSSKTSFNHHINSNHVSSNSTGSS
Data set [17] addresses Mitogen-activated protein kinase kinase kinase kinase 2 (Homo sapiens, UniProt Q12851). Put plainly: Inhibition of MAP4K2 (unknown origin).
Data set [18] in a line: Effect on Rtn4r gene expression in wildtype mouse hippocampus assessed as percent change in Reads Per kilo base per Million mapped reads at 1200 ppm administered as rodent chow starting from 1.5 months and measured after 7 months by RNA-Seq analysis (reference value: 88.030 to 132.504 %). The format is functional. The settings on record: route po, time 5.5 months, 4015 h.

The nature of data set [19]: Half-life in dog at 1.00 mg/kg, iv administered as single dose. The format is ADME, organism-based, Canis lupus familiaris. The settings on record: in vivo.

Chain of Serine/threonine-protein kinase 4 (Q13043 whole entry): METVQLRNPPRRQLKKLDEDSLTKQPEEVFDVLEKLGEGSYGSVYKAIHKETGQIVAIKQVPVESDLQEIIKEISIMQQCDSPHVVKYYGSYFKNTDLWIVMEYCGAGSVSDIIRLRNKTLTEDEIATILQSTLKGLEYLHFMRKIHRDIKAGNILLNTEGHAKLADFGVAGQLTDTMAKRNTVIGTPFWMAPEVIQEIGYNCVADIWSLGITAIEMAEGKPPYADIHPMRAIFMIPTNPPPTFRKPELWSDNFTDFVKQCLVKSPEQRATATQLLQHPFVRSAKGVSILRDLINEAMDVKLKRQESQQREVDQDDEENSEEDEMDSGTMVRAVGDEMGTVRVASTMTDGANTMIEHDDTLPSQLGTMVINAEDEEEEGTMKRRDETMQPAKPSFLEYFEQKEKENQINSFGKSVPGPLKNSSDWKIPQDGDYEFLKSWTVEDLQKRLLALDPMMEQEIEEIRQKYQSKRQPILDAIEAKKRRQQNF
Chain of Mitogen-activated protein kinase kinase kinase kinase 2 (Q12851 whole entry): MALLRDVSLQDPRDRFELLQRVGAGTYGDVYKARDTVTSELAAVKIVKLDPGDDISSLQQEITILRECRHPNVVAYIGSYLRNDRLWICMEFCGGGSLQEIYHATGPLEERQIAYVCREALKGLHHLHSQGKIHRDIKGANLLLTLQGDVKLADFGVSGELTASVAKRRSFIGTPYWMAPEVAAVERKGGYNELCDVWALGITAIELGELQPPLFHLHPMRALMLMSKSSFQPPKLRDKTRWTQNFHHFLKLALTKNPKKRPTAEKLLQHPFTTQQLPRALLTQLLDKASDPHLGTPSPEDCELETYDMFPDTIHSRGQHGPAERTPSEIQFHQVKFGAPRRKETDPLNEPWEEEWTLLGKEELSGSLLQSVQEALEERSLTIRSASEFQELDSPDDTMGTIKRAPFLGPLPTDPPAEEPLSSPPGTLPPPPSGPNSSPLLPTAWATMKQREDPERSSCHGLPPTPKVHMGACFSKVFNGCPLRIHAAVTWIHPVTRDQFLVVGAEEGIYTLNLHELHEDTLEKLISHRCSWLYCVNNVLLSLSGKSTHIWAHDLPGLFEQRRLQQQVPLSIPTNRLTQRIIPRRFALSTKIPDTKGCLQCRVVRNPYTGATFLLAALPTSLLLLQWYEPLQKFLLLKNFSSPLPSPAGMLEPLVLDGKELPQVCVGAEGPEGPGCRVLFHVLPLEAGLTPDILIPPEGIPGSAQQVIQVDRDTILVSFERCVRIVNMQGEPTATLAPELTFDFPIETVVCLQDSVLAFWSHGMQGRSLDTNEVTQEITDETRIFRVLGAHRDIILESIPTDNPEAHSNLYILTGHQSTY
Chain of Ribosomal protein S6 kinase alpha-3 (P51812 whole entry): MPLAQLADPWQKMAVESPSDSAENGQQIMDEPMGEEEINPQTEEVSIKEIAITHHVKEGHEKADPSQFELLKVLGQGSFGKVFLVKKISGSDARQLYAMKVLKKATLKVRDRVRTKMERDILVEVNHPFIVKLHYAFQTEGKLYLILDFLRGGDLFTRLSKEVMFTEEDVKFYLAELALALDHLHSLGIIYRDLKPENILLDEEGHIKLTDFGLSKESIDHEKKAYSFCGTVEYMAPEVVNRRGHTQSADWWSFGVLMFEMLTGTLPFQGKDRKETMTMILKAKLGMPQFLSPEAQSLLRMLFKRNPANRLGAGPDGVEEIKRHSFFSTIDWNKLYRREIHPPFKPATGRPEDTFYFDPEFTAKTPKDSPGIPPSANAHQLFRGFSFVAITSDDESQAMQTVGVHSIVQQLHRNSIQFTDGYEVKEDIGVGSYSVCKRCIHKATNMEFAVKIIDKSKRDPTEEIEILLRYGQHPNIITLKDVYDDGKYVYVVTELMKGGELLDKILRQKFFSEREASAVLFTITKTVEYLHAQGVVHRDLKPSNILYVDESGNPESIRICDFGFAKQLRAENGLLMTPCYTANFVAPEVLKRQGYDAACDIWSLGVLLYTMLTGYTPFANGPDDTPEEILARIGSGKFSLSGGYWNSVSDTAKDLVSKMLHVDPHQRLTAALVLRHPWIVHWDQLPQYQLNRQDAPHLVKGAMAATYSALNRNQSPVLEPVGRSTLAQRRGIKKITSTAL

In [1], `FC(F)(F)c1ccc(CNc2ccc(Cc3c[nH]c4ncc(Cl)cc34)cn2)cn1` [PEXIDARTINIB] showed a concentration at 2555 h of 139 µM.
In general, IC50 refers to the concentration needed to halve the response being measured. The Cmax is the peak of the concentration-time curve. Broadly, the half-life is the time in which the quantity being followed falls by half. A high value points to slow decline. As for `COc1ncc(F)cc1CNc1ccc(Cc2c[nH]c3ncc(C)cc23)c(F)n1` [PLX-5622], the IC50 in data set [2], in [3], in data set [4], in [5], in data set [7] and in [11] was over 1 µM in each case. The IC50 in data set [12], in [16] and in data set [17] was over 1 µM throughout. Further, the Activity in the data set with Mus musculus [6] was determined as 10; in [9] it was 108; in data set [10], 0; in data set [13], 0 RPKM; with Mus musculus [14] it was 14098.06 pg; in data set [18], 89.887%. Also, the outcome in the data set on Mus musculus [8] was Active. In data set [15], the peak level (Cmax) was 12000 ng/mL. Also, the half-life in data set [19] is 15 h.
